# From ChEMBL document CHEMBL4308922, “Design and Evaluation of Heterobivalent PAR1-PAR2 Ligands as Antagonists of Calcium Mobilization” (ACS Med Chem Lett, 2019)
# Active and inactive are the calls of the source. The calls are words filed in the database; no cut-off is given here.
# Tests used:
# Homo sapiens = species on record: Homo sapiens; test: (§1) Antagonist activity at PAR1/PAR2 in human EAhy926 cells assessed as inhibition of SFLLRN-NH2-induced intracellular calcium mobilization preincubated for 15 mins followed by SFLLRN-NH2 addition by Fluo-4-AM dye based fluorescence assay; format: cell-based
# In short: (§2)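 Cells cultured to confluence over ~48 h in 96-well plates, Fluo-4/AM loaded; antagonist added, then PAR1/2 agonist SFLLRN-NH2 at 3.16 μM. Curves from triplicate wells on a single plate fitted by four-variable nonlinear regression for IC50; SEM reported.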
# [1] = molecular target: T1, Proteinase-activated receptor 2 (Homo sapiens, UniProt P55085); test: (§3) Antagonist activity at PAR2 in human EAhy926 cells assessed as inhibition of SLIGKV-NH2-induced intracellular calcium mobilization preincubated for 15 mins followed by SLIGKV-NH2 addition by Fluo-4-AM dye based fluorescence assay; format: functional, cell-based
# T1 sequence (P55085 whole entry): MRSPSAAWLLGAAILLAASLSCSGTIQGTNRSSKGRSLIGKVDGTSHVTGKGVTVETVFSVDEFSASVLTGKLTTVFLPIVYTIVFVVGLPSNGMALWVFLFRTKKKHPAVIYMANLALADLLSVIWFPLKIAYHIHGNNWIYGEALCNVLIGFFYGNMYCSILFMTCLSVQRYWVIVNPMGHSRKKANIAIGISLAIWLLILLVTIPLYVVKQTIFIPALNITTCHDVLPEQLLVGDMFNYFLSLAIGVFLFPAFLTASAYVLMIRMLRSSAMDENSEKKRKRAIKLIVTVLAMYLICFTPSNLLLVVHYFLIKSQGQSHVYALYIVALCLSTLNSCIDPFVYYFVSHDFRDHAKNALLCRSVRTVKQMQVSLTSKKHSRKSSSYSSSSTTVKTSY
# In short: (§4)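 Confluent adherent cells (~48 h growth in 96-well plates) loaded with Fluo-4/AM calcium dye; antagonist added before PAR2 agonist SLIGKV-NH2 at 5 μM. IC50 from four-variable nonlinear regression of concentration–response data, N = 3 on one plate, SEM error bars.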
# [2] = molecular target: T1, Proteinase-activated receptor 2; test: (§5) Antagonist activity at PAR2 in human MDA-MB-231 cells assessed as inhibition of SLIGKV-NH2-induced intracellular calcium mobilization preincubated for 15 mins followed by SLIGKV-NH2 addition by Fluo-4-AM dye based fluorescence assay; format: functional, cell-based; in short: as §4
# [3] = molecular target: Proteinase-activated receptor 2 (Homo sapiens) (UniProt P55085); test: (§6) Antagonist activity at PAR2 in human EAhy926 cells assessed as inhibition of trypsin-induced intracellular calcium mobilization preincubated for 15 mins followed by trypsin addition by Fluo-4-AM dye based fluorescence assay; format: functional, cell-based
# In short: (§7)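 Fluo-4/AM-loaded confluent cells; antagonist added before 5 nM trypsin as PAR2-activating protease; calcium mobilization concentration–response fitted for IC50.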
# [4] = molecular target: T2, Proteinase-activated receptor 1 (Homo sapiens, UniProt P25116); test: (§8) Antagonist activity at PAR1 in human EAhy926 cells assessed as inhibition of TFLLRN-NH2-induced intracellular calcium mobilization preincubated for 15 mins followed by TFLLRN-NH2 addition by Fluo-4-AM dye based fluorescence assay; format: functional, cell-based
# T2 sequence (P25116 whole entry): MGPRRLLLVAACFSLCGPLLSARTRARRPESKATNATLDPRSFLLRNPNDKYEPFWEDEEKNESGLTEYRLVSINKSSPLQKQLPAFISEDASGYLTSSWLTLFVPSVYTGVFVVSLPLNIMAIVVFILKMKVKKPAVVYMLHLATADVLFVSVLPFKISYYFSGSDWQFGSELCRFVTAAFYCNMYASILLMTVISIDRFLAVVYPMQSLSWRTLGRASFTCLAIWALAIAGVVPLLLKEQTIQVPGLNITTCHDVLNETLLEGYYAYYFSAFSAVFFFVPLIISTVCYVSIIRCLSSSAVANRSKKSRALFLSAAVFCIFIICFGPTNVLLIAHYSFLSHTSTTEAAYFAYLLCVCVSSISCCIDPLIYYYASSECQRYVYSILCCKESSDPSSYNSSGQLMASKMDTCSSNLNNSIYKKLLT
# In short: (§9)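 Adherent cells grown in 96-well plates to confluence (~48 h), loaded with Fluo-4/AM; antagonist added, then PAR1 agonist TFLLRN-NH2 at 5 μM. Concentration–response curves from N = 3 on a single plate, fitted by four-variable nonlinear regression to give IC50; errors as SEM.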
# [5] = (§10) Antagonist activity at PAR1/PAR2 in human MDA-MB-231 cells assessed as inhibition of SFLLRN-NH2-induced intracellular calcium mobilization preincubated for 15 mins followed by SFLLRN-NH2 addition by Fluo-4-AM dye based fluorescence assay; format: cell-based; in short: as §2
# [6] = Half life in mouse plasma at 10 uM by LC-MS/MS analysis; format: ADME, cell-free
# [7] = as §1; format: cell-based; settings: EA.hy 926; in short: as §2
# [8] = molecular target: T2, Proteinase-activated receptor 1; test: (§11) Antagonist activity at PAR1 in human MDA-MB-231 cells assessed as inhibition of TFLLRN-NH2-induced intracellular calcium mobilization preincubated for 15 mins followed by TFLLRN-NH2 addition by Fluo-4-AM dye based fluorescence assay; format: functional, cell-based; in short: as §9
# [9] = molecular target: T2, Proteinase-activated receptor 1; test: (§12) Antagonist activity at PAR1 in human EAhy926 cells assessed as inhibition of thrombin-induced intracellular calcium mobilization preincubated for 15 mins followed by thrombin addition by Fluo-4-AM dye based fluorescence assay; format: functional, cell-based
# In short: (§13)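 Fluo-4/AM-loaded confluent EA.hy926 monolayers; antagonist added before 1 nM thrombin as activating protease; calcium mobilization curves fitted for IC50.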
# [10] = molecular target: Proteinase-activated receptor 2 (Homo sapiens) (UniProt P55085); test: as §3; format: functional, cell-based; in short: as §4
# [11] = molecular target: Proteinase-activated receptor 2 (Homo sapiens) (UniProt P55085); test: as §5; format: functional, cell-based; in short: as §4
# [12] = molecular target: T3, Proteinase-activated receptor 1 (Homo sapiens) (UniProt P25116); test: as §8; format: functional, cell-based; in short: as §9
# T3 sequence (whole entry): T2 sequence (P25116 whole entry)
# MDA-MB-231 = test: as §10; format: cell-based; in short: as §2
# [13] = molecular target: T3, Proteinase-activated receptor 1 (Homo sapiens); test: as §11; format: functional, cell-based; in short: as §9
# [14] = molecular target: T3, Proteinase-activated receptor 1 (Homo sapiens); test: as §12; format: functional, cell-based; in short: as §13
# [15] = molecular target: T1, Proteinase-activated receptor 2; test: as §6; format: functional, cell-based; in short: as §7
Compound,IC50 [1],IC50 [4],IC50 [7],inhibition [10],inhibition (Homo sapiens),also measured
COCc1cn(CCOCCOCCOCCOCCOCCOCCOCCOCCOCCOCCNC(=O)CCC(=O)N2CCN(C(=O)c3cn4nc(-c5ccc(F)cc5)cc(C(C)C)c4n3)C(C)(C)C2)nn1,7 µM,–,–,–,inactive,IC50 [2]: 0.86 µM; inhibition [3]: inactive
CC(C)c1cc(-c2ccc(F)cc2)nn2cc(C(=O)N3CCN(C(=O)CCC(=O)NCCOCCOCCOCCOCCOCCOCCOCCOCCOCCOCCOCCOCCOCCOCCOCCOCCOCCOCCOCCOCCOCCOCCOCCn4cc(CCC(=O)NCC[C@H](NC(=O)[C@H](Cc5ccc(F)c(F)c5)NC(=O)Nc5ccc6c(CN7CCCC7)nn(Cc7c(Cl)cccc7Cl)c6c5)C(=O)NCc5ccccc5)nn4)CC3(C)C)nc12,3.3 µM,0.18 µM,0.15 µM,–,–,IC50 [5]: 3.3 µM; half-life at 10 µM [6]: 5.6 h; IC50 [8]: 0.14 µM; IC50 [2]: 3.5 µM; IC50 [9]: 0.36 µM; inhibition [3]: inactive
CC1(C)CN(C(=O)[C@H]2CC[C@H](C(=O)O)CC2)CCN1C(=O)c1cn2nc(-c3ccc(F)cc3)cc(-c3ccc(F)cc3)c2n1,–,–,–,Active,–,inhibition [11]: Active
CC(C)c1cc(-c2ccc(F)cc2)nn2cc(C(=O)N3CCN(C(=O)CCC(=O)NCCCCC(=O)NCCOCCOCCOCCOCCOCCOCCOCCOCCOCCOCCOCCOCCOCCOCCOCCOCCOCCOCCOCCOCCOCCOCCOCCn4cc(CCC(=O)NCC[C@H](NC(=O)[C@H](Cc5ccc(F)c(F)c5)NC(=O)Nc5ccc6c(CN7CCCC7)nn(Cc7c(Cl)cccc7Cl)c6c5)C(=O)NCc5ccccc5)nn4)CC3(C)C)nc12,–,–,–,inactive,inactive,inhibition [12]: inactive; inhibition (MDA-MB-231): inactive; inhibition [13]: inactive; inhibition [11]: inactive
CC(C)c1cc(-c2ccc(F)cc2)nn2cc(C(=O)N3CCN(C(=O)CCC(=O)NCCCCCC(=O)NCCOCCOCCOCCOCCOCCOCCOCCOCCOCCOCCOCCOCCOCCOCCOCCOCCOCCOCCOCCOCCOCCOCCOCCN=[N+]=[N-])CC3(C)C)nc12,–,–,–,inactive,–,inhibition [11]: inactive
NCCOCCOCCOCCOCCOCCOCCOCCOCCn1cc(CCC(=O)NCC[C@H](NC(=O)[C@H](Cc2ccc(F)c(F)c2)NC(=O)Nc2ccc3c(CN4CCCC4)nn(Cc4c(Cl)cccc4Cl)c3c2)C(=O)NCc2ccccc2)nn1,–,0.097 µM,0.074 µM,–,–,IC50 [8]: 0.01 µM; inhibition [14]: Active
NCC[C@H](NC(=O)[C@H](Cc1ccc(F)c(F)c1)NC(=O)Nc1ccc2c(CN3CCCC3)nn(Cc3c(Cl)cccc3Cl)c2c1)C(=O)NCc1ccccc1 [RWJ-58259],–,–,–,–,–,IC50 [8]: 0.005 µM
CC(C)c1cc(-c2ccc(F)cc2)nn2cc(C(=O)N3CCN(C(=O)CCC(=O)O)CC3(C)C)nc12,0.1 µM,–,–,–,–,IC50 [2]: 0.48 µM; IC50 [15]: 0.002 µM

# Second part, led by results:
IC50 [1],IC50 [4],IC50 [7],inhibition [10],Compound,inhibition (Homo sapiens),also measured
–,–,–,Active,CC1(C)CN(C(=O)[C@H]2CC[C@H](C(=O)NCCOCCOCCOCCOCCOCCOCCOCCOCCn3cc(CCC(=O)NCC[C@H](NC(=O)[C@H](Cc4ccc(F)c(F)c4)NC(=O)Nc4ccc5c(CN6CCCC6)nn(Cc6c(Cl)cccc6Cl)c5c4)C(=O)NCc4ccccc4)nn3)CC2)CCN1C(=O)c1cn2nc(-c3ccc(F)cc3)cc(-c3ccc(F)cc3)c2n1,Active,inhibition [12]: Active
> 50 µM,0.13 µM,3 µM,–,CC(C)c1cc(-c2ccc(F)cc2)nn2cc(C(=O)N3CCN(C(=O)CCC(=O)NCCOCCOCCOCCOCCOCCOCCOCCOCCn4cc(CCC(=O)NCC[C@H](NC(=O)[C@H](Cc5ccc(F)c(F)c5)NC(=O)Nc5ccc6c(CN7CCCC7)nn(Cc7c(Cl)cccc7Cl)c6c5)C(=O)NCc5ccccc5)nn4)CC3(C)C)nc12,–,–
> 50 µM,0.04 µM,> 50 µM,–,CC(C)c1cc(-c2ccc(F)cc2)nn2cc(C(=O)N3CCN(C(=O)CCC(=O)NCCOCCOCCOCCOCCOCCOCCOCCOCCOCCOCCn4cc(CCC(=O)NCC[C@H](NC(=O)[C@H](Cc5ccc(F)c(F)c5)NC(=O)Nc5ccc6c(CN7CCCC7)nn(Cc7c(Cl)cccc7Cl)c6c5)C(=O)NCc5ccccc5)nn4)CC3(C)C)nc12,–,–
–,–,–,Active,CC1(C)CN(C(=O)[C@H]2CC[C@H](C(=O)NCCOCCOCCOCCOCCOCCOCCOCCOCCOCCOCCn3cc(CCC(=O)NCC[C@H](NC(=O)[C@H](Cc4ccc(F)c(F)c4)NC(=O)Nc4ccc5c(CN6CCCC6)nn(Cc6c(Cl)cccc6Cl)c5c4)C(=O)NCc4ccccc4)nn3)CC2)CCN1C(=O)c1cn2nc(-c3ccc(F)cc3)cc(-c3ccc(F)cc3)c2n1,Active,inhibition [12]: Active
–,–,–,Active,CC1(C)CN(C(=O)[C@H]2CC[C@H](C(=O)NCCOCCOCCOCCOCCOCCOCCn3cc(CCC(=O)NCC[C@H](NC(=O)[C@H](Cc4ccc(F)c(F)c4)NC(=O)Nc4ccc5c(CN6CCCC6)nn(Cc6c(Cl)cccc6Cl)c5c4)C(=O)NCc4ccccc4)nn3)CC2)CCN1C(=O)c1cn2nc(-c3ccc(F)cc3)cc(-c3ccc(F)cc3)c2n1,Active,inhibition [12]: Active
> 50 µM,0.03 µM,3 µM,–,CC(C)c1cc(-c2ccc(F)cc2)nn2cc(C(=O)N3CCN(C(=O)CCC(=O)NCCOCCOCCOCCOCCOCCOCCn4cc(CCC(=O)NCC[C@H](NC(=O)[C@H](Cc5ccc(F)c(F)c5)NC(=O)Nc5ccc6c(CN7CCCC7)nn(Cc7c(Cl)cccc7Cl)c6c5)C(=O)NCc5ccccc5)nn4)CC3(C)C)nc12,–,–
